ChEMBL document CHEMBL3868630, “Synthesis, anti-proliferative activity, SAR study, and preliminary in vivo toxicity study of substituted N,N'-bis(arylmethyl)benzimidazolium salts against a panel of non-small cell lung cancer cell lines” (Bioorg Med Chem, 2017)

Key:
[1] = Cytotoxicity against human A549 cells assessed as decrease in cell viability after 72 hrs by MTT assay; format: functional, cell-based; conditions: A549, 72 h
How it was run: (§1)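 Cells kept in RPMI 1640 with 10% FBS at 37 °C, 5% CO2, passaged every 2-3 days; seeded at 5,000-7,000 cells/well and left 24 h. Compounds dissolved in 1% DMSO, diluted in fresh medium to 1, 4, 16 and 32 µM, added in sextuplicate; 72 h exposure. MTT added for 3-4 h, medium removed, DMSO added for 15 min at 37 °C, OD read at 540 nm.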

[2] = Cytotoxicity against human NCI-H522 cells assessed as cell growth at 10 uM after 48 hrs by SRB assay relative to control; format: functional; conditions: NCI-H522, 48 h, read-out: Activity
[3] = Cytotoxicity against human NCI-H23 cells assessed as cell growth at 10 uM after 48 hrs by SRB assay relative to control; format: functional; conditions: NCI-H23, 48 h, read-out: Activity
[4] = Cytotoxicity against human EKVX cells assessed as cell growth at 10 uM after 48 hrs by SRB assay relative to control; format: functional; conditions: read-out: Activity
[5] = Cytotoxicity against human HOP62 cells assessed as cell growth at 10 uM after 48 hrs by SRB assay relative to control; format: functional; conditions: HOP-62, 48 h, read-out: Activity
[6] = Cytotoxicity against human HCC827 cells assessed as decrease in cell viability after 72 hrs by MTT assay; format: functional, cell-based; conditions: HCC827, 72 h; how it was run: as §1
[7] = Aqueous solubility of the compound; format: physicochemical
[8] = Cytotoxicity against human NCI-H1975 cells assessed as decrease in cell viability after 72 hrs by MTT assay; format: functional, cell-based; conditions: NCI-H1975, 72 h; how it was run: as §1
[9] = Cytotoxicity against human HOP92 cells assessed as cell growth at 10 uM after 48 hrs by SRB assay relative to control; format: functional; conditions: HOP-92, 48 h, read-out: Activity
[10] = Cytotoxicity against human A549 cells assessed as cell growth at 10 uM after 48 hrs by SRB assay relative to control; format: functional; conditions: A549, 48 h, read-out: Activity
[11] = Cytotoxicity against human NCI-H322M cells assessed as cell growth at 10 uM after 48 hrs by SRB assay relative to control; format: functional; conditions: read-out: Activity
[12] = Cytotoxicity against human NCI-H460 cells assessed as cell growth at 10 uM after 48 hrs by SRB assay relative to control; format: functional; conditions: NCI-H460, 48 h, read-out: Activity
[13] = Cytotoxicity against human NCI-H460 cells assessed as decrease in cell viability after 72 hrs by MTT assay; format: functional, cell-based; conditions: NCI-H460, 72 h; how it was run: as §1
[14] = Cytotoxicity against human NCI-H226 cells assessed as cell growth at 10 uM after 48 hrs by SRB assay relative to control; format: functional; conditions: NCI-H226, 48 h, read-out: Activity
[15] = Growth inhibition of human NCI-H226 cells after 48 hrs by SRB assay; format: functional; conditions: NCI-H226, 48 h
[16] = Growth inhibition of human HOP62 cells after 48 hrs by SRB assay; format: functional; conditions: HOP-62, 48 h
[17] = Growth inhibition of human EKVX cells after 48 hrs by SRB assay; format: functional
[18] = Growth inhibition of human NCI-H23 cells after 48 hrs by SRB assay; format: functional; conditions: NCI-H23, 48 h
[19] = Growth inhibition of human NCI-H522 cells after 48 hrs by SRB assay; format: functional; conditions: NCI-H522, 48 h
[20] = Growth inhibition of human A549 cells after 48 hrs by SRB assay; format: functional; conditions: A549, 48 h
[21] = Growth inhibition of human NCI-H322M cells after 48 hrs by SRB assay; format: functional
[22] = Growth inhibition of human HOP92 cells after 48 hrs by SRB assay; format: functional; conditions: HOP-92, 48 h
[23] = Growth inhibition of human NCI-H460 cells after 48 hrs by SRB assay; format: functional; conditions: NCI-H460, 48 h

Row | SMILES | IC50 [1] [nM] | growth at 10 µM [2] [%] | growth at 10 µM [3] [%] | growth at 10 µM [4] [%] | growth at 10 µM [5] [%] | IC50 [6] [nM] | solubility [7] [µg/mL] | IC50 [8] [nM] | growth at 10 µM [9] [%] | growth at 10 µM [10] [%] | growth at 10 µM [11] [%] | growth at 10 µM [12] [%] | IC50 [13] [nM] | growth at 10 µM [14] [%] | other results
1 | S=c1n(Cc2ccc3ccccc3c2)c2ccccc2n1Cc1ccc2ccccc2c1 | > 30000 | 88.2 | 93.1 | 93.1 | 81.9 | > 30000 | < 500 | > 30000 | 83.4 | 87.6 | 92.6 | 69.8 | > 30000 | 73.5 | –
2 | CCc1n(Cc2ccc3ccccc3c2)c2ccccc2[n+]1Cc1ccc2ccccc2c1.[Br-] | 3000 | 12.1 | 28.8 | 76.7 | 81.3 | 4000 | < 500 | < 1000 | 21.9 | 74.2 | 90.7 | 53.6 | 3000 | 64.9 | –
3 | CCCCc1n(Cc2ccc3ccccc3c2)c2ccccc2[n+]1Cc1ccc2ccccc2c1.[Br-] | 2000 | -77.2 | -83.9 | -84.6 | -76.8 | 2000 | < 500 | < 1000 | -70.7 | -72.3 | -82.2 | -81.1 | 2000 | -72.7 | GI50 [15]: 1080 nM; GI50 [16]: 1050 nM; TGI [16]: 2550 nM; GI50 [17]: 1170 nM; GI50 [18]: 371 nM; TGI [18]: 1700 nM; GI50 [19]: 289 nM; TGI [19]: 1350 nM; GI50 [20]: 1040 nM; TGI [20]: 2420 nM; GI50 [21]: 1220 nM; TGI [21]: 2570 nM; GI50 [22]: 298 nM; TGI [22]: 1350 nM; GI50 [23]: 436 nM
4 | Cc1n(Cc2ccc3ccccc3n2)c2ccccc2[n+]1Cc1ccc2ccccc2n1.[Cl-] | 9000 | 56.6 | 75.8 | 102 | 82.7 | 7000 | 1100 | 2000 | 52 | 87.9 | 94.9 | 95.8 | 3000 | 89.6 | –
5 | COCCc1n(Cc2ccc3ccccc3c2)c2ccccc2[n+]1Cc1ccc2ccccc2c1.[Br-] | 3000 | -54.4 | -24.3 | 4.7 | -19.1 | 3000 | < 500 | 2000 | -53.1 | 4.72 | 5.25 | -65.3 | 3000 | -7.12 | –
6 | COCCOCCOCc1n(Cc2ccc3ccccc3c2)c2ccccc2[n+]1Cc1ccc2ccccc2c1.[Br-] | 5000 | -16.6 | 5.56 | 47.4 | 17.1 | 5000 | 700 | 3000 | -32.1 | 33.1 | 40.5 | 10.3 | 3000 | 17.2 | –
7 | O=c1n(Cc2ccc3ccccc3c2)c2ccccc2n1Cc1ccc2ccccc2c1 | > 30000 | 73.4 | 77.7 | 79.5 | 62.8 | > 30000 | < 500 | 19000 | 79.9 | 85.2 | 81.6 | 74.6 | > 30000 | 83.9 | –
8 | COC(=O)CCc1n(Cc2ccc3ccccc3c2)c2ccccc2[n+]1Cc1ccc2ccccc2c1.[Br-] | 8000 | -29.4 | -7.39 | 42.1 | 19 | 4000 | < 500 | 2000 | -34.4 | 38.3 | 36.6 | 6.29 | 4000 | 17.7 | –
9 | COCCOCCOCc1n(Cc2ccc3ccccc3n2)c2ccccc2[n+]1Cc1ccc2ccccc2n1.[Cl-] | 9000 | -1.7 | 12.8 | 71.6 | 20.8 | 4000 | 42200 | < 1000 | -22.1 | 39.4 | 47.4 | 16.5 | 4000 | 37.9 | –
10 | [Br-].c1ccc2cc(Cn3c[n+](Cc4ccc5ccccc5c4)c4ccccc43)ccc2c1 | 5000 | -28.8 | -0.74 | 13.9 | 3.98 | 3000 | < 500 | 3000 | -27.6 | 30.9 | 34.6 | -34.2 | 3000 | 19.6 | GI50 [15]: 1460 nM; TGI [15]: 3250 nM; GI50 [16]: 1540 nM; TGI [16]: 2980 nM; GI50 [17]: 1470 nM; TGI [17]: 2950 nM; GI50 [18]: 1050 nM; TGI [18]: 2510 nM; GI50 [19]: 1250 nM; TGI [19]: 2820 nM; GI50 [20]: 1870 nM; LC50 [20]: 8010 nM; TGI [20]: 3880 nM; GI50 [21]: 1490 nM; TGI [21]: 2890 nM; GI50 [22]: 192 nM; LC50 [22]: 4930 nM; TGI [22]: 1570 nM; GI50 [23]: 1350 nM; TGI [23]: 2910 nM
11 | CCCCCCCc1n(Cc2ccc3ccccc3c2)c2ccccc2[n+]1Cc1ccc2ccccc2c1.[Br-] | < 1000 | -81.1 | -76.9 | -73.5 | -70.6 | < 1000 | < 500 | < 1000 | -84.4 | -77.5 | -86 | -73 | < 1000 | -70.8 | –
12 | CCCc1n(Cc2ccc3ccccc3c2)c2ccccc2[n+]1Cc1ccc2ccccc2c1.[Br-] | 2000 | -60.1 | -12.9 | -4.84 | -55.4 | < 1000 | < 500 | < 1000 | -48.1 | -19.4 | 4.72 | -76.1 | 2000 | -4.44 | GI50 [15]: 373 nM; TGI [15]: 1800 nM; GI50 [16]: 537 nM; TGI [16]: 2030 nM; GI50 [17]: 653 nM; TGI [17]: 2330 nM; GI50 [18]: 354 nM; TGI [18]: 1600 nM; GI50 [19]: 300 nM; TGI [19]: 1050 nM; GI50 [20]: 619 nM; LC50 [20]: 5090 nM; TGI [20]: 2040 nM; GI50 [21]: 1040 nM; TGI [21]: 2310 nM; GI50 [22]: 192 nM; TGI [22]: 911 nM; GI50 [23]: 337 nM; TGI [23]: 1360 nM
13 | OCCCc1n(Cc2ccc3ccccc3n2)c2ccccc2[n+]1Cc1ccc2ccccc2n1.[Cl-] | 25000 | 60 | 75 | 97.8 | 87.5 | 17000 | < 500 | 7000 | 47.9 | 93.2 | 91.7 | 91.8 | 11000 | 79.8 | –
